According to BindingDB's records for doi:10.1021/jm1008924 (Genentech, 2011):

What was measured:
[1] = molecular target: T1, Sonic hedgehog protein (Homo sapiens, UniProt Q15465); assay: Inhibition of human SHH pathway in mouse S12 cells assessed as GLI-mediated transcriptional activity after 48 hrs by luciferase reporter gene assay
[2] = molecular target: T1, Sonic hedgehog protein; assay: Inhibition of human SHH pathway in mouse S12 cells assessed as GLI-mediated transcriptional activity after 48 hrs by luciferase reporter gene assay in presence of 0.5 mg/mL human alpha-1-acid glycoprotein
In short: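 Mouse C3H10T1/2-derived S12 cells carrying a stably integrated GLI-luciferase reporter. Grown in high-glucose DMEM with 10% FBS, replated, then switched to 0.5% FBS to induce cilia. Shh, human AAG (0, 0.5, 1 or 5 mg/mL) and compound added. Luciferase (Dual-Glo) read after 48 h. Mean of four experiments ±SD.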

T1 sequence (Q15465 24-197 limits assumed): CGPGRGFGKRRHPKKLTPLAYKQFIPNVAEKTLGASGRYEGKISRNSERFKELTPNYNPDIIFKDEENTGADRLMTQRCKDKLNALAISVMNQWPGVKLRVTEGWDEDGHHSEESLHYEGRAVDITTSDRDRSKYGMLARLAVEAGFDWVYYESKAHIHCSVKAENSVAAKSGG

- IC50 [1]: 15 nM
- IC50 [2]: 1750 nM
SMILES: CS(=O)(=O)c1ccc(C(=O)Nc2ccc(Cl)c(-c3ccccn3)c2)c(Cl)c1 [2-chloro-N-(4-chloro-3-(pyridin-2-yl)phenyl)-4-(methylsulfonyl)benzamide]
